Measured values from ChEMBL document CHEMBL1127618, “A novel nonpeptide HIV-1 protease inhibitor: elucidation of the binding mode and its application in the design of related analogs” (J Med Chem, 1994).

Target: Human immunodeficiency virus type 1 protease (Human immunodeficiency virus 1, UniProt Q72874)
Assay: Inhibition of HIV-1 protease
How it was run: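 HIV-1 protease at 6.0 nM final added to inhibitor plus 40 μM undecapeptide substrate H-His-Lys-Ala-Arg-Val-Leu-(p-NO2)Phe-Glu-Ala-Nle-Ser-NH2, 1.0% DMSO, in 80 mM NaOAc, 160 mM NaCl, 1.0 mM EDTA, 1.0 mM DTT, 0.1% PEG 8000, pH 4.7, 37 °C. Inhibitor at […]. After 5 min, quenched with 2% TFA. Substrate and product resolved by reversed-phase HPLC (A220). % control from % conversion gives IC50.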

Structure (SMILES)	IC50
O=c1oc2ccccc2c(O)c1CCCOCc1ccccc1	38 µM
O=c1oc2ccccc2c(O)c1CCCN(Cc1ccccc1)c1ccccc1	13 µM
O=c1c(CCCOc2cccc(CO)c2)c(O)oc2ccccc12	2.3 µM
O=c1oc2ccccc2c(O)c1CCCN(c1ccccc1)c1ccc(F)cc1	5.5 µM
O=c1oc2ccccc2c(O)c1CCCOc1cccc(Cl)c1	1.4 µM
CCOC(=O)c1cccc(OCCCc2c(O)oc3ccccc3c2=O)c1	1.4 µM
COc1ccc(CCCCc2c(O)oc3ccccc3c2=O)cc1	> 100 µM
COc1ccccc1CCCCc1c(O)c2ccc(O)cc2oc1=O	0.52 µM
O=c1oc2ccccc2c(O)c1CCCCc1ccccc1	110 µM
O=c1c(CCCO)c(O)oc2ccccc12	86 µM
O=c1oc2ccccc2c(O)c1CCCCOc1ccccc1	> 100 µM
O=c1oc2ccccc2c(O)c1CCCOc1ccccc1	2.3 µM
O=c1oc2ccccc2c(O)c1CCCOc1cccc([N+](=O)[O-])c1	4 µM
O=c1oc2ccccc2c(O)c1CCCSc1ccccc1	26 µM
O=c1oc2ccccc2c(O)c1CCOc1ccccc1	53 µM
O=c1[nH]c2ccccc2c(O)c1CCCOc1ccccc1	> 200 µM
O=c1oc2ccccc2c(O)c1SCCOc1ccccc1	24 µM
O=c1c(CC/C(=N/O)c2ccccc2)c(O)oc2ccccc12	71 µM
COc1ccccc1CCCCc1c(O)oc2ccccc2c1=O	1.7 µM
COc1ccccc1OCCCc1c(O)oc2ccccc2c1=O	44 µM
O=c1oc2ccccc2c(O)c1CCOCc1ccccc1	4 µM
COc1ccccc1CCCCc1c(O)oc2cc(OCc3ccccc3)ccc2c1=O	> 100 µM
O=C(O)c1cccc(OCCCc2c(O)oc3ccccc3c2=O)c1	7 µM
N#Cc1cccc(OCCCc2c(O)c3ccccc3oc2=O)c1	0.67 µM
O=c1oc2ccccc2c(O)c1CCCOC1CCCCC1	32 µM
O=C(CCc1c(O)c2ccccc2oc1=O)c1ccccc1	90 µM
NC(=O)c1cccc(OCCCc2c(O)oc3ccccc3c2=O)c1	3.9 µM
Nc1cccc(OCCCc2c(O)oc3ccccc3c2=O)c1	6.4 µM
COc1ccc2c(O)c(CCCCc3ccccc3OC)c(=O)oc2c1	3.3 µM
